Laboratory results as given in ChEMBL document CHEMBL1154352, “Toll-like receptor 7 selective synthetic oligoribonucleotide agonists: synthesis and structure-activity relationship studies” (J Med Chem, 2009).
The source made the active and inactive calls. The rule behind the calls is not given here.

Tests used:
[1] = organism: Homo sapiens; assay: Immunostimulatory activity in human pDC assessed as induction of IFNalpha at 100 ug/ml after 24 hrs; format: functional
Method in brief: (§1)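 Human pDCs plated at 1 × 10^6 cells/mL; compounds in PBS added, 37 °C for 24 h; supernatant cytokines/chemokines by human Luminex multiplex kit.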

[2] = test system: Mus musculus; assay: Immunomodulatory activity in C57BL/6 mouse assessed as induction of IL12 release at 25 mg/kg, sc after 2 hrs by ELISA; format: functional, organism-based; design: dose 25 mg/kg
Method in brief: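 Female C57BL/6 wild-type mice, 5–8 weeks old, n=3; compounds given subcutaneously at 10 or 25 mg/kg. Retro-orbital blood at 2 h; serum cytokines by mouse Luminex multiplex or IL-12 ELISA.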

[3] = test system: PBMC; assay: Immunomodulatory activity in human PBMC assessed as induction of IFNalpha at 50 ug/ml after 24 hrs; format: functional, cell-based
Method in brief: (§2)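 Human PBMCs plated at 5 × 10^6 cells/mL; compounds dissolved in PBS added at various concentrations, 37 °C for 24 h. Supernatant cytokines/chemokines quantified with human Luminex multiplex kit.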

[4] = Metabolic stability in human serum assessed as full length product remaining after 10 mins by HPLC; format: ADME, cell-free; conditions: read-out: Stability
Method in brief: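 About 0.5 A260 units compound in 1% human serum in PBS, 37 °C; aliquot taken at 10 min, analysed by anion-exchange HPLC for percent intact full-length product.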

[5] = test system: PBMC; assay: Immunomodulatory activity in human PBMC assessed as induction of MIP1alpha at 50 ug/ml after 24 hrs; format: functional, cell-based; method in brief: as §2
[6] = organism: Homo sapiens; assay: Immunostimulatory activity in human mDC assessed as induction of IL12 at 100 ug/ml after 24 hrs; format: functional
Method in brief: (§3)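 Human mDCs isolated from PBMCs by CD19+ B-cell depletion then BDCA1 positive selection; plated at 1 × 10^6 cells/mL, compounds in PBS, 37 °C for 24 h; supernatant cytokines by human Luminex multiplex. Representative of four independent experiments.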

[7] = test system: PBMC; assay: Immunomodulatory activity in human PBMC assessed as induction of MIP1beta at 50 ug/ml after 24 hrs; format: functional, cell-based; method in brief: as §2
[8] = test system: PBMC; assay: Immunomodulatory activity in human PBMC assessed as induction of MCP1 at 50 ug/ml after 24 hrs; format: functional, cell-based; method in brief: as §2
[9] = test system: PBMC; assay: Immunomodulatory activity in human PBMC assessed as induction of IP10 at 50 ug/ml after 24 hrs; format: functional, cell-based; method in brief: as §2
[10] = test system: PBMC; assay: Immunomodulatory activity in human PBMC assessed as induction of IL12 at 50 ug/ml after 24 hrs; format: functional, cell-based; method in brief: as §2
[11] = molecular target: T1, Toll-like receptor 8 (Homo sapiens) (UniProt Q9NR97); assay: Activation of human TLR8 expressed in HEK293XL assessed as fold induction of NF-kappaB activity at 50 ug/ml after 18 hrs by reporter gene assay relative to control
T1 sequence (whole entry): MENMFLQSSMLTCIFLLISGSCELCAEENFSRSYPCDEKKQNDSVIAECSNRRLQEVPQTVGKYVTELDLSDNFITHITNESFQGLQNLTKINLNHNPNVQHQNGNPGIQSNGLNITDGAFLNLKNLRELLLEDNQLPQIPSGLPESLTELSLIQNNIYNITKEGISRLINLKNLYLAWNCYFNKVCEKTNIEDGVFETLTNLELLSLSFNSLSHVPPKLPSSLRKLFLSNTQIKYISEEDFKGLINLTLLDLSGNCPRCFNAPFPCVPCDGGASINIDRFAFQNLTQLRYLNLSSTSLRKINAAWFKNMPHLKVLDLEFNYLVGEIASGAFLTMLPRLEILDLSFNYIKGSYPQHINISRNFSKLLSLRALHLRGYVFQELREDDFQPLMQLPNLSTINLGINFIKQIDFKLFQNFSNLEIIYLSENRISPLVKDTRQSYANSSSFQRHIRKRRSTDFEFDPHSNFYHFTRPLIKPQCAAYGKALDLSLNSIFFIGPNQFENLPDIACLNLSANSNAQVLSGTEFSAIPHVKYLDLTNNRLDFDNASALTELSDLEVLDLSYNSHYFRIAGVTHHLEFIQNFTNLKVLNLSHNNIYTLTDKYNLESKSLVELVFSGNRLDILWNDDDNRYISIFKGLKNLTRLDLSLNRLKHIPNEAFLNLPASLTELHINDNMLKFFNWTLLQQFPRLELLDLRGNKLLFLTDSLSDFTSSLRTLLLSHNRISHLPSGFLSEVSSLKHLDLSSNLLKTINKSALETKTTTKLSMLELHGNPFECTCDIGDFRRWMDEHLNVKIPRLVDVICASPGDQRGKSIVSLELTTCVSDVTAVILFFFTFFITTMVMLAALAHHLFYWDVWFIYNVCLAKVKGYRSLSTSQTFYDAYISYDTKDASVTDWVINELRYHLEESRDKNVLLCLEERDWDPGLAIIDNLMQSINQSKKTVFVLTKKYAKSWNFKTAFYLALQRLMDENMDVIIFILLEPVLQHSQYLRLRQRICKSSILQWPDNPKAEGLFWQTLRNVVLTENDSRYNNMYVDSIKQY
Method in brief: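 HEK293 cells stably expressing human TLR7 or TLR8, transiently transfected with SEAP reporter plasmid; medium replaced, SIMRA compounds added, 18 h incubation. Supernatant SEAP measured by QuantiBlue; expressed as fold increase in NF-κB activity over PBS control. Tabulated data at 50 μg/mL, representative of three independent experiments.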

[12] = organism: Homo sapiens; assay: Immunostimulatory activity in human mDC assessed as induction of IP10 at 100 ug/ml after 24 hrs; format: functional; method in brief: as §3
[13] = organism: Homo sapiens; assay: Immunostimulatory activity in human mDC assessed as induction of IL6 at 100 ug/ml after 24 hrs; format: functional; method in brief: as §3
[14] = test system: PBMC; assay: Immunomodulatory activity in human PBMC assessed as induction of TNFalpha at 50 ug/ml after 24 hrs; format: functional, cell-based; method in brief: as §2
[15] = organism: Homo sapiens; assay: Immunostimulatory activity in human pDC assessed as induction of IP10 at 100 ug/ml after 24 hrs; format: functional; method in brief: as §1
[16] = organism: Homo sapiens; assay: Immunostimulatory activity in human mDC assessed as induction of TNFalpha at 100 ug/ml after 24 hrs; format: functional; method in brief: as §3
[17] = organism: Homo sapiens; assay: Immunostimulatory activity in human pDC assessed as induction of IL6 at 100 ug/ml after 24 hrs; format: functional; method in brief: as §1
[18] = organism: Homo sapiens; assay: Immunostimulatory activity in human mDC assessed as induction of IFNalpha at 100 ug/ml after 24 hrs; format: functional; method in brief: as §3
[19] = test system: PBMC; assay: Immunomodulatory activity in human PBMC assessed as induction of IL1-beta at 50 ug/ml after 24 hrs; format: functional, cell-based; method in brief: as §2
[20] = test system: PBMC; assay: Immunomodulatory activity in human PBMC assessed as induction of IL6 at 50 ug/ml after 24 hrs; format: functional, cell-based; method in brief: as §2

| remaining at 10 min [4] [%] | fold change (FC) [11] | Compound | Activity [1] | Activity [2] | Activity [3] [pg/mL] | Activity [5] [pg/mL] | Activity [6] | Activity [7] [pg/mL] | Activity [8] [pg/mL] | Activity [9] [pg/mL] | Activity [10] [pg/mL] | Activity [12] | Activity [13] | Activity [14] [pg/mL] | Activity [15] | Activity [16] | Activity [17] | Activity [18] | Activity [19] [pg/mL] | Activity [20] [pg/mL] |
| --- | --- | --- | --- | --- | --- | --- | --- | --- | --- | --- | --- | --- | --- | --- | --- | --- | --- | --- | --- | --- |
| 79 | 2 | Nc1ccn([C@@H]2O[C@H](COP(=O)(S)O[C@H]3[C@@H](O)[C@H](n4cnc5c(N)ncnc54)O[C@@H]3CO)[C@@H](OP(=O)(S)OC[C@H]3O[C@@H](n4ccc(=O)[nH]c4=O)[C@H](O)[C@@H]3OP(=O)(S)OC[C@H]3O[C@@H](n4ccc(=O)[nH]c4=O)[C@H](O)[C@@H]3OP(=O)(S)OC[C@H]3O[C@@H](n4ccc5c(=O)[nH]c(N)nc54)[C@H](O)[C@@H]3OP(=O)(S)OC[C@H]3O[C@@H](n4cnc5c(N)ncnc54)[C@H](O)[C@@H]3OP(=O)(S)OC[C@H]3O[C@@H](n4cnc5c(N)ncnc54)[C@H](O)[C@@H]3OP(=O)(S)OC[C@H]3O[C@@H](n4ccc5c(=O)[nH]c(N)nc54)[C@H](O)[C@@H]3OP(=O)(S)OC[C@H]3O[C@@H](n4ccc(N)nc4=O)[C@H](O)[C@@H]3OP(=O)(S)OC[C@H]3O[C@@H](n4ccc(=O)[nH]c4=O)[C@H](O)[C@@H]3OP(=O)(S)OC[C@H]3O[C@@H](n4ccc(=O)[nH]c4=O)[C@H](O)[C@@H]3OP(=O)(S)OCC(O)COP(=O)(S)O[C@H]3[C@@H](O)[C@H](n4ccc(=O)[nH]c4=O)O[C@@H]3COP(=O)(S)O[C@H]3[C@@H](O)[C@H](n4ccc(=O)[nH]c4=O)O[C@@H]3COP(=O)(S)O[C@H]3[C@@H](O)[C@H](n4ccc(N)nc4=O)O[C@@H]3COP(=O)(S)O[C@H]3[C@@H](O)[C@H](n4ccc5c(=O)[nH]c(N)nc54)O[C@@H]3COP(=O)(S)O[C@H]3[C@@H](O)[C@H](n4cnc5c(N)ncnc54)O[C@@H]3COP(=O)(S)O[C@H]3[C@@H](O)[C@H](n4cnc5c(N)ncnc54)O[C@@H]3COP(=O)(S)O[C@H]3[C@@H](O)[C@H](n4ccc5c(=O)[nH]c(N)nc54)O[C@@H]3COP(=O)(S)O[C@H]3[C@@H](O)[C@H](n4ccc(=O)[nH]c4=O)O[C@@H]3COP(=O)(S)O[C@H]3[C@@H](O)[C@H](n4ccc(=O)[nH]c4=O)O[C@@H]3COP(=O)(S)O[C@H]3[C@@H](O)[C@H](n4ccc(N)nc4=O)O[C@@H]3COP(=O)(S)O[C@H]3[C@@H](O)[C@H](n4cnc5c(N)ncnc54)O[C@@H]3CO)[C@H]2O)c(=O)n1 (stereo not given in full) | Active | Active | 230 | 5630 | Active | 9220 | 52900 | 287 | 354 | Active | Active | 76 | Active | Active | Active | Active | 261 | 2730 |
| 90 | 0.8 | Nc1ccn([C@@H]2O[C@H](COP(=O)(S)O[C@H]3[C@@H](O)[C@H](n4cnc5c(N)ncnc54)O[C@@H]3COP(=O)(S)O[C@H]3[C@@H](O)[C@H](n4ccc5c(=O)[nH]c(N)nc54)O[C@@H]3COP(=O)(S)O[C@H]3[C@@H](O)[C@H](n4ccc(=O)[nH]c4=O)O[C@@H]3COP(=O)(S)O[C@H]3[C@@H](O)[C@H](n4ccc5c(=O)[nH]c(N)nc54)O[C@@H]3COP(=O)(S)O[C@H]3[C@@H](O)[C@H](n4cnc5c(N)ncnc54)O[C@@H]3COP(=O)(S)O[C@H]3[C@@H](O)[C@H](n4cnc5c(N)ncnc54)O[C@@H]3CO)[C@@H](OP(=O)(S)OC[C@H]3O[C@@H](n4ccc5c(=O)[nH]c(N)nc54)[C@H](O)[C@@H]3OP(=O)(S)OC[C@H]3O[C@@H](n4cnc5c(N)ncnc54)[C@H](O)[C@@H]3OP(=O)(S)OC[C@H]3O[C@@H](n4ccc(=O)[nH]c4=O)[C@H](O)[C@@H]3OP(=O)(S)OC[C@H]3O[C@@H](n4ccc(=O)[nH]c4=O)[C@H](O)[C@@H]3OP(=O)(S)OCC(O)COP(=O)(S)O[C@H]3[C@@H](O)[C@H](n4ccc(=O)[nH]c4=O)O[C@@H]3COP(=O)(S)O[C@H]3[C@@H](O)[C@H](n4ccc(=O)[nH]c4=O)O[C@@H]3COP(=O)(S)O[C@H]3[C@@H](O)[C@H](n4cnc5c(N)ncnc54)O[C@@H]3COP(=O)(S)O[C@H]3[C@@H](O)[C@H](n4ccc5c(=O)[nH]c(N)nc54)O[C@@H]3COP(=O)(S)O[C@H]3[C@@H](O)[C@H](n4ccc(N)nc4=O)O[C@@H]3COP(=O)(S)O[C@H]3[C@@H](O)[C@H](n4cnc5c(N)ncnc54)O[C@@H]3COP(=O)(S)O[C@H]3[C@@H](O)[C@H](n4ccc5c(=O)[nH]c(N)nc54)O[C@@H]3COP(=O)(S)O[C@H]3[C@@H](O)[C@H](n4ccc(=O)[nH]c4=O)O[C@@H]3COP(=O)(S)O[C@H]3[C@@H](O)[C@H](n4ccc5c(=O)[nH]c(N)nc54)O[C@@H]3COP(=O)(S)O[C@H]3[C@@H](O)[C@H](n4cnc5c(N)ncnc54)O[C@@H]3COP(=O)(S)O[C@H]3[C@@H](O)[C@H](n4cnc5c(N)ncnc54)O[C@@H]3CO)[C@H]2O)c(=O)n1 (stereo not given in full) | Active | Active | 121 | 3090 | Active | 6680 | 46700 | 55 | 174 | Active | Active | 18 | Active | Active | Active | Active | 123 | 1900 |
